What was measured:
[1] = tested on: SK-MEL-28; assay: Growth inhibition of proapoptotic stimuli-resistant human SK-MEL-28 cells after 72 hrs by MTT assay; format: functional, cell-based
Procedure, shortened: (§1)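 MTT assay. Cells were plated at 10,000–40,000 cells/mL and left 24 h to attach, then exposed to compound for 72 h (untreated controls). Formazan was read at 570 nm (reference 630 nm). Tested up to 10 μM (first panel) or up to 100 μM (second panel). Sextuplicate. U373 grown in MEM + 5% FBS; Hs683, SK-MEL-28 and B16F10 in RPMI + 10% FBS.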

[2] = Growth inhibition of proapoptotic stimuli-resistant human OE21 cells after 72 hrs by MTT assay; format: functional, cell-based
[3] = tested on: A549; assay: Growth inhibition of proapoptotic stimuli-resistant human A549 cells after 72 hrs by MTT assay; format: functional, cell-based
Procedure, shortened: (§2)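 Cells plated 24 h in 96-well plates (10,000-40,000 cells/mL by cell type) in MEM (5% or 10% heat-inactivated FBS; with 100 μM non-essential amino acids for WI-38 and NHDF) or RPMI 10% FBS (A549), then exposed 72 h to compound up to 100 μM; MTT reduction read at 570 nm (reference 630 nm); sextuplicate.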

[4] = tested on: B16-F10; assay: Growth inhibition of proapoptotic stimuli-sensitive mouse B16F10 cells after 72 hrs by MTT assay; format: functional, cell-based; procedure, shortened: as §1
[5] = Growth inhibition of proapoptotic stimuli-resistant human U373 cells after 72 hrs by MTT assay; format: functional, cell-based, U-373MG ATCC; procedure, shortened: as §1
[6] = Growth inhibition of proapoptotic stimuli-sensitive human Hs683 cells after 72 hrs by MTT assay; format: functional, cell-based, Hs 683; procedure, shortened: as §1
[7] = tested on: NHDF; assay: Growth inhibition of human NHDF after 72 hrs by MTT assay; format: cell-based; procedure, shortened: as §2
[8] = Growth inhibition of human WS1 cells after 72 hrs by MTT assay; format: cell-based; details: WS1, 72 h; procedure, shortened: as §2
[9] = Growth inhibition of human WI38 cells after 72 hrs by MTT assay; format: cell-based; details: WI-38, 72 h; procedure, shortened: as §2

| Compound | IC50 ([1]; Homo sapiens, SK-MEL-28, 72 h) [µM] | IC50 ([2]; Homo sapiens, OE21, 72 h) [µM] | IC50 ([3]; Homo sapiens, A549, 72 h) [µM] | IC50 ([4]; Mus musculus, B16-F10, 72 h) [µM] | IC50 ([5]; Homo sapiens, U373 MG, 72 h) [µM] | IC50 ([6]; Homo sapiens, Hs 683, 72 h) [µM] | IC50 ([1]; sk-mel-28) [µM] | IC50 ([2]; oe21) [µM] | IC50 ([3]; a549) [µM] | IC50 ([4]; b16-f10) [µM] | IC50 ([5]; u-373mg atcc) [µM] | IC50 ([6]; hs 683) [µM] | IC50 [7] [µM] | IC50 [8] [µM] | IC50 [9] [µM] |
| --- | --- | --- | --- | --- | --- | --- | --- | --- | --- | --- | --- | --- | --- | --- | --- |
| O[C@H]1[C@H]2c3cc4c(cc3CN3CC[C@@H](C[C@@H]1O)[C@H]23)OCO4 | > 10 | > 10 | > 10 | > 10 | > 10 | > 10 |  |  |  |  |  |  |  |  |  |
| C[N+]12CCC3=C[C@H](O)[C@@H](O)[C@@H](c4cc5c(cc4C1)OCO5)[C@@H]32 (some centres not stated) |  |  |  |  |  |  | > 10 | > 10 | > 10 | > 10 | > 10 | > 10 |  |  |  |
| CC(=O)O[C@H]1[C@H]2c3cc4c(cc3CN3CCC(=C[C@@H]1O)[C@H]23)OCO4 | > 10 | > 10 | > 10 | > 10 | > 10 | > 10 |  |  |  |  |  |  |  |  |  |
| O[C@H]1[C@H]2c3cc4c(cc3CN3CC[C@H](C[C@@H]1O)[C@H]23)OCO4 | > 10 | > 10 | > 10 | > 10 | > 10 | > 10 |  |  |  |  |  |  |  |  |  |
| [O-]c1cc2c3c(c1)c1cc4c(cc1c[n+]3CC2)OCO4 [UNGEREMINE] | > 10 | > 10 | > 10 | > 10 | 8.3 | > 10 |  |  |  |  |  |  |  |  |  |
| CC(=O)O[C@H]1[C@H]2c3cc4c(cc3CN3CC[C@@H](C[C@@H]1OC(C)=O)[C@H]23)OCO4 | > 10 | > 10 | > 10 | > 10 | > 10 | > 10 |  |  |  |  |  |  |  |  |  |
| O[C@@H]1CC=C2CCN3Cc4cc5c(cc4[C@H]1[C@@H]23)OCO5 [CARANINE] | > 10 | > 10 | > 10 | > 10 | > 10 | > 10 |  |  |  |  |  |  |  |  |  |
| O[C@H]1[C@H]2c3cc4c(cc3CN3CCC(=C[C@H]1O)[C@H]23)OCO4 | > 10 | > 10 | > 10 | > 10 | > 10 | > 10 |  |  |  |  |  |  |  |  |  |
| O[C@H]1[C@H]2c3cc4c(cc3CN3CCC(=C[C@@H]1Cl)[C@H]23)OCO4 | > 10 | 9.6 | 3.8 | 6.9 | 2.3 | 3.1 |  |  |  |  |  |  | 72.1 | > 100 | 46 |
| O=C1c2cc3c(cc2[C@@H]2[C@H](O)[C@@H](O)C[C@H]4CCN1[C@H]42)OCO3 | > 10 | > 10 | > 10 | > 10 | > 10 | > 10 |  |  |  |  |  |  |  |  |  |
| COC1=C[C@@H]2CCN3Cc4cc5c(cc4[C@@H]([C@H]23)[C@@H]1O)OCO5 [AMARBELLISINE] | 8.3 |  | 7.2 | 6.7 |  | 8.3 |  |  |  |  |  |  | > 100 | 97.6 | > 100 |
| COc1cc2c(cc1O)CN1CCC3=CC[C@@H](O)[C@@H]2[C@@H]31 [NORPLUVINE] | > 10 | > 10 | > 10 | > 10 | > 10 | > 10 |  |  |  |  |  |  |  |  |  |
| C1=C2CCN3Cc4cc5c(cc4[C@H]([C@@H]4O[C@H]14)[C@@H]23)OCO5 | 9.5 | 8.5 | 3.4 | 4.6 | 2.4 | 3.3 |  |  |  |  |  |  | 9.3 | 36.8 | 28.6 |
| CC(=O)O[C@H]1C=C2CCN3Cc4cc5c(cc4[C@H]([C@@H]1O)[C@@H]23)OCO5 | > 10 | > 10 | > 10 | > 10 | > 10 | > 10 |  |  |  |  |  |  | > 100 | > 100 | 88.5 |
| CC(=O)O[C@H]1[C@H]2c3cc4c(cc3CN3CCC(=C[C@@H]1OC(C)=O)[C@H]23)OCO4 | > 10 | > 10 | > 10 | > 10 | > 10 | > 10 |  |  |  |  |  |  |  |  |  |
| COc1cc2c(cc1O)[C@@H]1[C@H](O)[C@@H](O)C=C3CCN(C2)[C@H]31 [PSEUDOLYCORINE] | > 10 |  |  | 7.5 |  | 7.9 |  |  |  |  |  |  | 66.9 | 79.1 | 44 |
| c1cc2c3c(c1)-c1cc4c(cc1CN3CC2)OCO4 [ANHYDROLYCORINE] | > 10 | 8.8 | 4.5 | > 10 | 5.1 | 7.1 |  |  |  |  |  |  | 26.6 | 23.7 | 30.1 |
| C1=C2CCN3Cc4cc5c(cc4[C@H](CC1)[C@@H]23)OCO5 [LYCORENE] | > 10 | > 10 | > 10 | > 10 | > 10 | > 10 |  |  |  |  |  |  |  |  |  |
| O=C1C=C2CCN3Cc4cc5c(cc4[C@H]([C@@H]1O)[C@@H]23)OCO5 | > 10 | > 10 |  | > 10 | > 10 | > 10 |  |  |  |  |  |  |  |  |  |
| CC(=O)O[C@H]1[C@H]2c3cc4c(cc3CN3CC[C@H](C[C@@H]1OC(C)=O)[C@H]23)OCO4 | > 10 | > 10 | > 10 | > 10 | > 10 | > 10 |  |  |  |  |  |  |  |  |  |
